Values after ≈ are worked out from the molar mass of the structure shown. Active and inactive are the calls of the source. The calls are words filed in the database; no cut-off is given here.
Columns and labels:
Staphylococcus aureus [1] = test: Antimicrobial activity against methicillin-resistant Staphylococcus aureus HEMSA incubated for 20 hrs by serial dilution broth microplate method; assay type: functional
Summary of the method: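 Broth microdilution MIC per CLSI in Mueller-Hinton broth against clinical isolate MRSA HEMSA 5. Bacterial suspension adjusted to OD 0.5, diluted 1:100 and added to serial two-fold dilutions of test agent. Ampicillin/sulbactam used at 2:1 ratio. Growth read after 20 h at 37 °C.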

Staphylococcus aureus [2] = test: Antimicrobial activity against Staphylococcus aureus ATCC 25923 incubated for 20 hrs by serial dilution broth microplate method; assay type: functional; conditions: ATCC 25923, 20 h
Summary of the method: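 Broth dilution per CLSI in Mueller-Hinton broth, serial two-fold dilutions; compounds alone against reference strain, inoculum from suspension at OD 0.5 diluted 1:100; read after 20 h at 37 °C. MIC taken as lowest concentration inhibiting growth.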

[3] = target: T1, Methicillin resistance mecR1 protein (Staphylococcus aureus) (UniProt P0A0B1); test: Inhibition of MecR1 in methicillin-resistant Staphylococcus aureus HEMSA assessed as reduction in oxacillin A MIC at 0.5 mM incubated for 20 hrs by serial dilution broth microplate method
T1 sequence (whole entry): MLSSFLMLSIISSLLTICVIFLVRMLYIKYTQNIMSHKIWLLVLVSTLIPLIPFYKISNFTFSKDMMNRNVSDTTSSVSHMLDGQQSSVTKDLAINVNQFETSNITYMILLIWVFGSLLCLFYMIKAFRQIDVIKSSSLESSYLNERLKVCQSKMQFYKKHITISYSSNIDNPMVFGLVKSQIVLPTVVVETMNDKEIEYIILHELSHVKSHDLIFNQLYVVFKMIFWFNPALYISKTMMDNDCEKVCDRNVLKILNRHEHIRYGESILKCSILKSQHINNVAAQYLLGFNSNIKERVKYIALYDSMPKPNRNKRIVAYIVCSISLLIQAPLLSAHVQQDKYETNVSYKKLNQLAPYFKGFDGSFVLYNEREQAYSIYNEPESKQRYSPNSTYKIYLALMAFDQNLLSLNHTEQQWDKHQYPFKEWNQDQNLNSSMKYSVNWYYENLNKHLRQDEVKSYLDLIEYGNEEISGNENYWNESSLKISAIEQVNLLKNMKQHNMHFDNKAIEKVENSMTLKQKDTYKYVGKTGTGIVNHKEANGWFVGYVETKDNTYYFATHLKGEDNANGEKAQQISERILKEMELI
Summary of the method: (§1)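 Chemosensitization in MRSA HEMSA 5 measured by CLSI broth microdilution in Mueller-Hinton broth. Serial two-fold dilutions of antibiotic (oxacillin, cloxacillin, ampicillin/sulbactam 2:1, ciprofloxacin or neomycin) combined with compound at fixed concentration not exceeding ¼ of its own MIC. Inoculum OD 0.5 diluted 1:100. Read after 20 h at 37 °C. Result given as fold reduction of antibiotic MIC.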

Staphylococcus aureus [4] = test: Potentiation of oxacillin-induced antibacterial activity against Staphylococcus aureus ATCC 25923 assessed as reduction in oxacillin MIC at 0.5 mM incubated for 20 hrs by serial dilution broth microplate method; assay type: functional, organism-based
[5] = target: T1, Methicillin resistance mecR1 protein (Staphylococcus aureus); test: Inhibition of MecR1 in methicillin-resistant Staphylococcus aureus HEMSA assessed as reduction in cloxacillin MIC at 0.5 mM incubated for 20 hrs by serial dilution broth microplate method; summary of the method: as §1
[6] = target: T1, Methicillin resistance mecR1 protein (Staphylococcus aureus); test: Inhibition of MecR1 in methicillin-resistant Staphylococcus aureus HEMSA assessed as reduction in ampicillin and sulbactam MIC at 0.5 mM incubated for 20 hrs by serial dilution broth microplate method; summary of the method: as §1
Staphylococcus aureus [7] = test: Potentiation of […] antibacterial activity against Staphylococcus aureus ATCC 25923 assessed as reduction in cloxacillin MIC incubated for 20 hrs by serial dilution broth microplate method; assay type: functional, organism-based
Staphylococcus aureus [8] = test: Potentiation of […] antibacterial activity against Staphylococcus aureus ATCC 25923 assessed as reduction in ampicillin and sulbactam MIC MIC incubated for 20 hrs by serial dilution broth microplate method; assay type: functional, organism-based
[9] = target: T1, Methicillin resistance mecR1 protein (Staphylococcus aureus); test: Inhibition of MecR1 in methicillin-resistant Staphylococcus aureus HEMSA assessed as reduction in ciprofloxacin MIC at 0.5 mM incubated for 20 hrs by serial dilution broth microplate method; summary of the method: as §1
[10] = target: T1, Methicillin resistance mecR1 protein (Staphylococcus aureus); test: Inhibition of MecR1 in methicillin-resistant Staphylococcus aureus HEMSA assessed as reduction in neomycin MIC at 0.5 mM incubated for 20 hrs by serial dilution broth microplate method; summary of the method: as §1
Staphylococcus aureus [11] = test: Potentiation of ciprofloxacin -induced antibacterial activity against Staphylococcus aureus ATCC 25923 assessed as reduction in […] MIC incubated for 20 hrs by serial dilution broth microplate method; assay type: functional, organism-based
Staphylococcus aureus [12] = test: Potentiation of neomycin-induced antibacterial activity against Staphylococcus aureus ATCC 25923 assessed as reduction in […] MIC incubated for 20 hrs by serial dilution broth microplate method; assay type: functional, organism-based
[13] = target: T1, Methicillin resistance mecR1 protein (Staphylococcus aureus); test: Inhibition of MecR1 in methicillin-resistant Staphylococcus aureus HEMSA assessed as reduction in oxacillin A MIC at 0.125 mM incubated for 20 hrs by serial dilution broth microplate method; summary of the method: as §1
Staphylococcus aureus [14] = test: Potentiation of oxacillin-induced antibacterial activity against Staphylococcus aureus ATCC 25923 assessed as reduction in oxacillin MIC at 0.0625 mM incubated for 20 hrs by serial dilution broth microplate method; assay type: functional
[15] = target: T1, Methicillin resistance mecR1 protein (Staphylococcus aureus); test: Inhibition of MecR1 in methicillin-resistant Staphylococcus aureus HEMSA assessed as reduction in cloxacillin MIC at 0.125 mM incubated for 20 hrs by serial dilution broth microplate method; summary of the method: as §1
[16] = target: T1, Methicillin resistance mecR1 protein (Staphylococcus aureus); test: Inhibition of MecR1 in methicillin-resistant Staphylococcus aureus HEMSA assessed as reduction in ampicillin and sulbactam MIC at 0.125 mM incubated for 20 hrs by serial dilution broth microplate method; summary of the method: as §1
[17] = target: T1, Methicillin resistance mecR1 protein (Staphylococcus aureus); test: Inhibition of MecR1 in methicillin-resistant Staphylococcus aureus HEMSA assessed as reduction in ciprofloxacin MIC at 0.125 mM incubated for 20 hrs by serial dilution broth microplate method; summary of the method: as §1
[18] = target: T1, Methicillin resistance mecR1 protein (Staphylococcus aureus); test: Inhibition of MecR1 in methicillin-resistant Staphylococcus aureus HEMSA assessed as reduction in neomycin MIC at 0.125 mM incubated for 20 hrs by serial dilution broth microplate method; summary of the method: as §1
Staphylococcus aureus [19] = test: Resistance index, ratio of MIC for methicillin-resistant Staphylococcus aureus HEMSA to MIC for Staphylococcus aureus ATCC 25923; assay type: functional
[20] = target: T1, Methicillin resistance mecR1 protein (Staphylococcus aureus); test: Inhibition of MecR1 in methicillin-resistant Staphylococcus aureus HEMSA assessed as reduction in oxacillin A MIC at 0.25 mM incubated for 20 hrs by serial dilution broth microplate method; summary of the method: as §1

SMILES | MIC (Staphylococcus aureus [1]) [µM] | MIC (Staphylococcus aureus [2]) [µM] | Activity (Staphylococcus aureus [4]) | Activity (Staphylococcus aureus [7]) | Activity (Staphylococcus aureus [8]) | Activity (Staphylococcus aureus [11]) | Activity (Staphylococcus aureus [12]) | other results
O=C1NC(N2CCNCC2)=N/C1=C\c1cccs1 | > 1000 | > 1000 | inactive | inactive | inactive | inactive | inactive | inhibition [3]: inactive; inhibition [5]: inactive; inhibition [6]: inactive; inhibition [9]: inactive; inhibition [10]: inactive
O=C1N/C(=C\c2ccc(Cl)cc2)C(=O)N1CC(O)CN1CCNCC1 (stereo not drawn) | 1000 (≈ 365 µg/mL) | > 1000 |  |  |  |  |  | 
Cc1onc(-c2ccccc2Cl)c1C(=O)N[C@@H]1C(=O)N2[C@@H]1SC(C)(C)[C@@H]2C(=O)O [CLOXACILLIN] | 160 (≈ 69.7 µg/mL) | 0.42 (≈ 0.183 µg/mL) |  |  |  |  |  | 
O=C1NC(N2CCNCC2)=N/C1=C\c1ccc2ccccc2c1 | 500 (≈ 153 µg/mL) | 250 (≈ 76.6 µg/mL) |  | inactive | inactive | inactive | inactive | fold change (FC) [13]: 128; fold change (FC) (Staphylococcus aureus [14]): 2; fold change (FC) [15]: 256; fold change (FC) [16]: 4; fold change (FC) [17]: 4; inhibition [18]: inactive; Ratio (Staphylococcus aureus [19]): 2
CC1(c2cccc3ccccc23)NC(=O)N(CCCN)C1=O (stereo not drawn) | > 1000 | > 1000 | inactive | inactive | inactive | inactive | inactive | inhibition [3]: inactive; inhibition [5]: inactive; inhibition [6]: inactive; inhibition [9]: inactive; inhibition [10]: inactive
CC1(c2cccc3ccccc23)NC(=O)N(CCCCCN)C1=O (stereo not drawn) | 1000 (≈ 325 µg/mL) | > 1000 | inactive |  |  |  |  | inhibition [20]: inactive
NC[C@@H]1O[C@H](O[C@H]2[C@@H](O)[C@H](O[C@@H]3[C@@H](O)[C@H](N)C[C@H](N)[C@H]3O[C@H]3O[C@H](CN)[C@@H](O)[C@H](O)[C@H]3N)O[C@@H]2CO)[C@H](N)[C@@H](O)[C@@H]1O [FRAMYCETIN] | 240 (≈ 148 µg/mL) | 1 (≈ 0.615 µg/mL) |  |  |  |  |  | Ratio (Staphylococcus aureus [19]): 240

Reference: ChEMBL document CHEMBL3616416, “Imidazolidine-4-one derivatives in the search for novel chemosensitizers of Staphylococcus aureus MRSA: synthesis, biological evaluation and molecular modeling studies” (Eur J Med Chem, 2015)
